Screens: PubChem, Johns Hopkins Ion Channel Center
TRPC4 potent: allosterically enhances the mouse TRPC4 cation channel. HEK293 TRPC4beta/mu-opioid, DAMGO EC20, Fluo-4 Ca2+ flux; stronger effect = higher value. AID 2227. actives 0.42% (n = 310,000). B-score at 10 µM. Q9QUQ5;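 active = B-score of calcium response area above 5 SD of library B-scores, with initial fluorescence ratio within 5 SD of library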;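 note: B-score of integrated fluorescence ratio over time as area under calcium response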
Target sequence (Q9QUQ5 whole entry, looked up): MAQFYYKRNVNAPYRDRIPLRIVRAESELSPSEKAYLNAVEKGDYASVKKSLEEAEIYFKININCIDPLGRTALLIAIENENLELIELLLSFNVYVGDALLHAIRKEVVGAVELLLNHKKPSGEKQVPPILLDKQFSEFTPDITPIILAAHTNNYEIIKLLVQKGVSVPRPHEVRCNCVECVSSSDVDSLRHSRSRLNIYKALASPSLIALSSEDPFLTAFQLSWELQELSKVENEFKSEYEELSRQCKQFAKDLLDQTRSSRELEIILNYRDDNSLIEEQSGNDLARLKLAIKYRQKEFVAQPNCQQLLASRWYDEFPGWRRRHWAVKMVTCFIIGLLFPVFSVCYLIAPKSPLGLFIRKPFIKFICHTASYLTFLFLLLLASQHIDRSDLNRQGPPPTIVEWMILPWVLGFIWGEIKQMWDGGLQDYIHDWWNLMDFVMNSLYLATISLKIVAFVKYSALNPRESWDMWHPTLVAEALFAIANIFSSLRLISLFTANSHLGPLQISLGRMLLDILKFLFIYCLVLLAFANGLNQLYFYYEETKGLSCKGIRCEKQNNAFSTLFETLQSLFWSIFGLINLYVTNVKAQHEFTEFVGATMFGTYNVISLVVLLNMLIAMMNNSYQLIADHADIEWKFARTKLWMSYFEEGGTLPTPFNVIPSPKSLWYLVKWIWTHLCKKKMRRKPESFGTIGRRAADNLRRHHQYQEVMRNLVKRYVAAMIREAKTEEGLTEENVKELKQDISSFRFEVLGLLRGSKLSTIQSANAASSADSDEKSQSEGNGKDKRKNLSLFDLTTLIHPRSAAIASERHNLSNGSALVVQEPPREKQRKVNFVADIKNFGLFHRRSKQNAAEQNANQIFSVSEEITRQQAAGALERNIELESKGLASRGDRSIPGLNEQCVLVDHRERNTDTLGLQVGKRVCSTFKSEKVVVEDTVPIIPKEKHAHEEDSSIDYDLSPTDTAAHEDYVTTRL
TRPC6 inhibitor: mouse TRPC6 channel inhibition; Q61143; HEK293-TRPC6, membrane potential dye, ACh-evoked depolarization; stronger effect = lower value; B-score at 10 µM; actives 1.1% (n = 310,000); AID 2553;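 active = B-score under library mean minus 3 SD, initial fluorescence not abnormally high, positive integrated signal ratio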;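 note: B-score derived from integrated fluorescence ratio over the kinetic read; more negative B-score means stronger inhibition of depolarization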
TRPC4 agonist: activators of mouse TRPC4 channel. B-score at 10 µM. actives 0.49% (n = 310,000). HEK293 TRPC4beta/mu-opioid, Fluo4 calcium fluorescence; stronger effect = higher value;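 active = B-score above 5 SD of library B-scores, and initial fluorescence ratio not above library mean plus 5 SD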;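 note: positive B-score marks a calcium rise read as TRPC4 activation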
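Incubation: 45 min room-temperature Fluo4 loading, 110 s read / System: HEK293 cells stably co-expressing mouse TRPC4beta and mu-opioid receptor / Signal: Fluo4 fluorescence, kinetic / Control set: buffer (low) and maximal DAMGO (high) / Measure: integrated baseline-normalised fluorescence ratio, converted to per-well B score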
TRPC4 inh: blocks the mouse TRPC4 cation channel. HEK293 TRPC4beta/mu-opioid, DAMGO-evoked Fluo4 calcium flux; stronger effect = lower value. B-score at 10 µM. actives 0.39% (n = 300,000). Q9QUQ5;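 active = B-score over 3 SD under the library average, no early fluorescence shift, positive overall ratio signal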
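System: stable TRPC4beta/mu-opioid receptor HEK293 cells; Dosing: single-point compound dosing; Measured by: Fluo4 Ca2+ flux fluorescence; Read-out basis: per-well B score of integrated baseline-normalized Fluo4 ratio.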
TRPC6 activator: activates the mouse TRPC6 cation channel; Q61143; HEK293-TRPC6 membrane potential dye fluorescence; stronger effect = higher value; B-score at 10 µM; actives 0.13% (n = 310,000); AID 2550;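 active = B-score of the integrated fluorescence ratio above library mean plus 3 SD, and starting fluorescence ratio within library mean plus 5 SD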;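 note: higher score means more depolarization so channel activation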
TRPC4 sel inh 2: second selectivity test of TRPC6 inhibitors: effect on mouse TRPC4. shares compounds with TRPC6 inhibitor. HEK293 TRPC4/MOR, membrane potential dye fluorescence; channel activated by saturating DAMGO dose. inhibition, % at 10 µM. actives 42% (n = 920);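 active = compounds whose fluorescence signal differed from control wells by over 3 SD, either direction, in both duplicate plates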
TRPC4 spec: tests whether TRPC6 inhibitors also affect mouse TRPC4. shares compounds with TRPC6 inhibitor. HEK293 TRPC4/mu-opioid, membrane potential fluorescence. actives 61% (n = 920). activity change, negative = inhibition, % at 10 µM;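 active = rise or fall in signal beyond 3 SD of buffer-only wells in both replicate plates, either sign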;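 note: integrated kinetic ratio of fluorescence range over baseline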
HEK293 MPD ctr 2-1: parental HEK293 nonspecific activity of TRPC6 inhibitors, second screen; shares compounds with TRPC6 inhibitor; parental HEK293 membrane potential dye fluorescence; maximal acetylcholine challenge after compound addition; signal change vs control, % at 10 µM; actives 31% (n = 920);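 active = membrane potential signal moving either way by over 3 SD of the maximum-effect control, in both duplicate plates, meaning non-specific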
HEK293 MPD ctr-1: parental HEK293 nonspecific activity of TRPC6 inhibitors | shares compounds with TRPC6 inhibitor | parental HEK293 membrane potential dye fluorescence | membrane potential signal change, % at 10 µM | actives 60% (n = 920);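 active = membrane potential signal shifting up or down by more than 3 SD of buffer-only wells, on both duplicate plates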
HEK293 MPD ctr-2: checks TRPC6 modulator effects in parental HEK293 cells | shares compounds with TRPC6 inhibitor | membrane potential dye fluorescence | membrane potential signal change, % at 10 µM | actives 51% (n = 2,400);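 active = membrane potential signal moves up or down beyond 5 SD from buffer-only wells, on both duplicate plates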
HEK293 MPD ctr 2-2: second check of TRPC6 modulator effects in parental HEK293 cells | shares compounds with TRPC6 inhibitor | membrane potential dye fluorescence; after compound, maximal acetylcholine stimulation | inhibition, % at 10 µM | actives 14% (n = 2,400) | AID 488926;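 active = membrane potential signal drops by more than 5 SD from the mean control signal, in both duplicate plates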;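 note: plate controls were acetylcholine ECmax control wells for no effect and buffer only wells for full effect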
TRPC4/MOR mod: selectivity of TRPC6 modulators against mouse TRPC4 | shares compounds with TRPC6 inhibitor | HEK293 TRPC4/mu-opioid, membrane potential fluorescence | percent change from control (negative = decrease, positive = increase), % at 10 µM | actives 69% (n = 2,400) | AID 488927;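 active = membrane potential signal moved up or down beyond 5 SD of buffer control wells, in both duplicate plates, actives on both sides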;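 note: plate controls were assay buffer wells for no effect and DAMGO maximal-effect wells for full effect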
TRPC4/MOR inh 2: second selectivity test of TRPC6 modulators against mouse TRPC4 | shares compounds with TRPC6 inhibitor | HEK293 TRPC4/mu-opioid, membrane potential dye fluorescence; stimulated with maximal-effect DAMGO | inhibition, % at 10 µM | actives 55% (n = 2,400);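 active = drop in membrane potential signal beyond 5 SD of the control wells in both duplicate plates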;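 note: TRPC4 counter screen for TRPC6 hits run under conditions tuned for TRPC6 not TRPC4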
TRPC6 block conf: mouse TRPC6 inhibitor confirmation | shares compounds with TRPC6 inhibitor | actives 43% (n = 3,300) | AID 488960 | inhibition, % at 10 µM | HEK293-TRPC6, membrane potential dye, ACh-evoked depolarization;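 active = fluorescence ratio falls more than 5 SD below the full-stimulation control mean, in both duplicate runs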;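 note: integrated fluorescence ratio of peak minus minimum over baseline after agonist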
TRPC6 act conf: mouse TRPC6 activator confirmation | activation, % at 10 µM | shares compounds with TRPC6 inhibitor | HEK293-TRPC6 membrane potential dye fluorescence, FDSS | actives 11% (n = 2,800);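 active = ratio signal rise beyond 5 SD above unstimulated control wells' mean, seen in both duplicate runs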;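 note: plate controls were buffer EC0 wells for no effect and acetylcholine ECmax response for full effect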
* hit, by the source's call; i = inactive; / = no result shown; + = active, no number. This is a sample that favours compounds with a hit; in the whole collection about 2.3% have one here.

SMILES	TRPC4 potent	TRPC6 inhibitor	TRPC4 agonist	TRPC4 inh	TRPC6 activator	HEK293 MPD ctr-2	HEK293 MPD ctr 2-2	TRPC4/MOR mod	TRPC4/MOR inh 2	TRPC6 block conf	TRPC6 act conf	others
Cc1nn(-c2ccccc2)c2c1C(=O)N(Cc1ccccc1)C(=O)C(C)(C)C2	i	i	i	i	i	/	/	/	/	/	/
CN(C)CCNc1nc(-c2ccco2)c2c(c1C#N)CC(C)(C)OC2	i	-9.7*	i	i	i	-396%*	78%*	-65%*	76%*	77%*	i
C=CCNCc1cccn1-c1sc2c(c1C#N)CCCC2	i	i	i	i	i	/	/	/	/	/	/
CCOc1ccc(OCc2ccc(C(=O)OCc3ccccn3)o2)cc1	i	-6*	i	i	i	i	i	11%*	i	i	i
O=c1c(O)c(-c2cccs2)oc2ccc(Cl)cc12	i	i	i	i	76*	+	i	326%*	82%*	i	334%*
CCNc1cc2n(c(=O)n1)CCc1cc(OC)c(OC)cc1-2	i	i	i	i	i	/	/	/	/	/	/
O=C(Nc1ccccc1)C1=C[C@@H](C2CCCCC2)C[C@@H](OCc2ccc(CO)cc2)O1	i	i	i	i	i	/	/	/	/	/	/
CC(C)NC(=O)COc1ccc(S(=O)(=O)N(C)Cc2ccccc2)cc1	i	i	i	i	i	/	/	/	/	/	/
O=C1c2cccc3c(Nc4ccccc4Cl)c([N+](=O)[O-])cc(c23)C(=O)N1CCO	i	-10*	i	i	i	-100%*	i	-26%*	81%*	47%*	i
CCCCOc1ccc(-c2nnc(-c3cc[n+](C)cc3)o2)cc1	i	-8.2*	i	i	i	/	/	/	/	i	i	TRPC4 sel inh 2=i;TRPC4 spec=-11%*;HEK293 MPD ctr 2-1=-69%*;HEK293 MPD ctr-1=-200%*
Cc1ccc(C)c(N2CCN(C(=O)c3ccc(CS(=O)(=O)c4ccccc4C)o3)CC2)c1	i	-8.8*	i	i	i	/	/	/	/	i	i	TRPC4 sel inh 2=i;TRPC4 spec=i;HEK293 MPD ctr 2-1=i;HEK293 MPD ctr-1=i
CCCc1nc(SCC(=O)N2CCCCCC2)c2c(=O)n(C)c(=O)n(C)c2n1	i	i	i	i	i	/	/	/	/	/	/
COCCCNC(=O)CCn1nc(-c2ccc(Cl)cc2)ccc1=O	i	-5.2*	i	i	i	i	i	i	i	i	i
